Published values gathered from unrelated publications.
Compare with care: the assays were run in different laboratories.
Organism: Severe acute respiratory syndrome coronavirus 2
Mode: inhibitor

Compound | effect on | cells | time | notes | IC50 [nM]
COc1nc(N)ncc1-c1cn([C@@H]2O[C@](F)(CO)[C@@H](O)[C@H]2O)cn1 | viral replication | A549-ACE2 | 24 h |  | > 100000
Cc1ccc(NC(=O)C2(c3ccc4c(c3)OC(F)(F)O4)CC2)nc1-c1cccc(C(=O)O)c1 | viral replication | Caco-2 |  | replicon | 964
CC(C)C(=O)OC[C@@]1(F)O[C@@H](n2cnc(-c3c[nH]c(=O)[nH]c3=O)c2)[C@H](OC(=O)C(C)C)[C@@H]1OC(=O)C(C)C | viral replication | A549-ACE2 | 24 h |  | 49800
Cc1ccccc1-n1nnnc1Sc1ccc(C(=O)c2ccccc2)cc1[N+](=O)[O-] | viral replication | A549-hACE2-TMPRSS2 | 24 h |  | 25300
O=C(Nc1ccc([N+](=O)[O-])cc1Cl)c1cc(Cl)ccc1O | viral entry | HeLa-ACE2 |  | pseudovirus | 1350
O=c1[nH]c2ccccc2n1C1CCN(CCCC(c2ccc(F)cc2)c2ccc(F)cc2)CC1 | viral replication | Calu-3 |  | replicon | 4910
COc1ncc(-c2cn([C@@H]3O[C@](F)(COC(=O)C(C)C)[C@@H](OC(=O)C(C)C)[C@H]3OC(=O)C(C)C)cn2)c(N)n1 | viral replication | A549-ACE2 | 24 h |  | 41900
CCC(CC)COC(=O)[C@H](C)N[P@](=O)(OC[C@H]1O[C@@](C#N)(c2ccc3c(N)ncnn23)[C@H](O)[C@@H]1O)Oc1ccccc1 | viral replication | A549-hACE2-TMPRSS2 | 24 h |  | 100
CCOc1nc2cccc(C(=O)O)c2n1Cc1ccc(-c2ccccc2-c2nnn[nH]2)cc1 | viral replication | Caco-2 |  | replicon | 714
Cc1cn2nc([C@@H]3CCCCN3C(=O)c3cc(Cl)ccc3NS(C)(=O)=O)cc2nc1N1CC[C@H](N)C1 | viral entry | HeLa-ACE2 |  | pseudovirus | 320
